Measured values as given in ChEMBL document CHEMBL1140263, “Structure-based design, synthesis, and study of potent inhibitors of beta-ketoacyl-acyl carrier protein synthase III as potential antimicrobial agents” (J Med Chem, 2005).
≈ marks a conversion by molar mass, not a printed value.

Experiments:
[1] = molecular target: T1, Beta-ketoacyl-[acyl-carrier-protein] synthase III (Enterococcus faecalis (strain ATCC 700802 / V583), UniProt Q820T1); assay: Inhibitory concentration against Enterococcus faecalis beta-Ketoacyl-acyl carrier protein synthase III
T1 sequence (Q820T1 whole entry): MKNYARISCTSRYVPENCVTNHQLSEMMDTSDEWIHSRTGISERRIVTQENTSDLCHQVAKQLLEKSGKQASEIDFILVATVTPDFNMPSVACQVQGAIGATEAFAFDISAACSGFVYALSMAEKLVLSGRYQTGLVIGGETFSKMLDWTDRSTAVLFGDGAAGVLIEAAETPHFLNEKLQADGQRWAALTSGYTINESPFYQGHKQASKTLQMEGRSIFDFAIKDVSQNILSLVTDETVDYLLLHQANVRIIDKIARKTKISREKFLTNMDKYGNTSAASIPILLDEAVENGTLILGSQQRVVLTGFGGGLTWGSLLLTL
Method in brief: (§1)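 Coupled FabD/FabH radiometric assay with His-tagged or tagless FabH expressed in E. coli BL21(DE3). The mix held 100 mM sodium phosphate pH 7.0, 2 mM DTT, 1 mM MgCl₂, 12.5 µM E. coli holo-ACP, 10 nM FabD and 3-5 nM FabH. Malonyl-CoA was added for 1 min, then acetyl-CoA plus [³H]acetyl-CoA, NADH and NADPH for 19 min. TCA-precipitated protein was counted by liquid scintillation; DMSO ≤2% final.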

Escherichia coli = assay: Minimum inhibitory concentration against Escherichia coli TolC- mutant in presence of membrane permeablizing agent polymyxin B; format: functional
[2] = Minimum inhibitory concentration against Enterococcus faecalis VRE 583; format: functional, Enterococcus faecalis V583
[3] = molecular target: T2, Beta-ketoacyl-[acyl-carrier-protein] synthase III (Staphylococcus aureus subsp. aureus Mu50, UniProt P68795); assay: Inhibitory concentration against Staphylococcus aureus beta-Ketoacyl-acyl carrier protein synthase III
T2 sequence (P68795 whole entry): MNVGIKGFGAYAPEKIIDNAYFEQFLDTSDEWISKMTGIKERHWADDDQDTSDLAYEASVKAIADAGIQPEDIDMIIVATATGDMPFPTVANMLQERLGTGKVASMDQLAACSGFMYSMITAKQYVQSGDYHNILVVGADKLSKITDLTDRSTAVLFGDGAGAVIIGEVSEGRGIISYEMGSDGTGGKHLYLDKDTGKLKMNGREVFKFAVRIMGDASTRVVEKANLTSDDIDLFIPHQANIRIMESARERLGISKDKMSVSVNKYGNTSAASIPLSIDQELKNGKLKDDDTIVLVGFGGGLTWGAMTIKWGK
Method in brief: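 Coupled FabD/FabH radiometric assay, 100 µL final, pH 7.0: 100 mM sodium phosphate, 2 mM DTT, 1 mM MgCl2, 12.5 µM E. coli holo-ACP, 10 nM FabD, 20 nM S. aureus FabH (His-tagged or tagless, expressed in E. coli BL21(DE3)). FabD started with malonyl-CoA for 1 min. Acetyl-CoA plus [3H]acetyl-CoA, NADH and NADPH then added; FabH reaction 19 min. Stopped with TCA; pellet counted by liquid scintillation. DMSO ≤2% final.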

Staphylococcus aureus = assay: Minimum inhibitory concentration against Staphylococcus aureus MRSA 703; format: functional
[4] = molecular target: T3, Beta-ketoacyl-[acyl-carrier-protein] synthase III (Streptococcus pyogenes serotype M3 (strain ATCC BAA-595 / MGAS315), UniProt P0DB00); assay: Inhibitory concentration against Streptococcus pyogenes beta-Ketoacyl-acyl carrier protein synthase III
T3 sequence (P0DB00 whole entry): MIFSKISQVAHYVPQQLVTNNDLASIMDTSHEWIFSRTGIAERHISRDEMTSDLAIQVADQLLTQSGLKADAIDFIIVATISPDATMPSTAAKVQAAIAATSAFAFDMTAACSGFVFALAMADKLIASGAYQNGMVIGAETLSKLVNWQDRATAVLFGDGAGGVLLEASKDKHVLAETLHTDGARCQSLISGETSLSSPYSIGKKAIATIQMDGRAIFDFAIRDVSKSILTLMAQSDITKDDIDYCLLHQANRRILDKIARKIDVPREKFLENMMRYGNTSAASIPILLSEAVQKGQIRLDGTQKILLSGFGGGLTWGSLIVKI
Method in brief: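 S. pyogenes FabH (10 nM, His-tagged or tagless, expressed in E. coli BL21(DE3)) was run in a coupled assay with 10 nM FabD, 12.5 µM holo-ACP, 100 mM sodium phosphate pH 7.0, 2 mM DTT and 1 mM MgCl₂. Malonyl-CoA was added for 1 min, then [³H]acetyl-CoA/acetyl-CoA with NADH and NADPH for 19 min. The reaction was stopped with cold TCA and the pellet read by scintillation. Inhibitor DMSO ≤2%.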

[5] = molecular target: T4, Beta-ketoacyl-[acyl-carrier-protein] synthase III (Haemophilus influenzae (strain ATCC 51907 / DSM 11121 / KW20 / Rd), UniProt P43711); assay: Inhibitory concentration against Haemophilus influenzae beta-Ketoacyl-acyl carrier protein synthase III; method in brief: as §1
T4 sequence (P43711 whole entry): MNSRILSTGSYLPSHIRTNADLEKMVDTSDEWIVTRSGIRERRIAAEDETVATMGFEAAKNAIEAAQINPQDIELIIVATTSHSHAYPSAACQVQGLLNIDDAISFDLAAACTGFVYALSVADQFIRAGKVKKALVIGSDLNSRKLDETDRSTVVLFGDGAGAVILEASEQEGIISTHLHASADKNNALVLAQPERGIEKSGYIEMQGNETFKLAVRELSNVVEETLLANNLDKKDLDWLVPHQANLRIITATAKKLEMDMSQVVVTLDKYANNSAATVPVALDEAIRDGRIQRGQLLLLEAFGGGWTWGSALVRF

Streptococcus pneumoniae = assay: Minimum inhibitory concentration against Streptococcus pneumonia ATCC 6301; format: functional
Neisseria meningitidis = assay: Minimum inhibitory concentration against Neisseria meningitides MC58 in presence of membrane permeablizing agent polymyxin B; format: functional
Streptococcus pyogenes = assay: Minimum inhibitory concentration against Streptococcus pyogenes NZ131; format: functional

| Compound | IC50 [1] [µM] | also measured |
| --- | --- | --- |
| CCN(CC)S(=O)(=O)c1cc(C(=O)Nc2ccccc2C(=O)O)ccc1-c1ccccc1 | 1.6 | – |
| O=C(Nc1ccccc1C(=O)O)c1ccc(-c2ccccc2)c(Oc2ccccc2)c1 | 0.056 | MIC (Escherichia coli): 1.4 µg/mL; MIC [2]: 22 µg/mL (≈ 53.7 µM); IC50 [3]: 10 µM; MIC (Staphylococcus aureus): 11.3 µg/mL (≈ 27.6 µM); IC50 [4]: 0.05 µM; IC50 [5]: > 100 µM; MIC (Streptococcus pneumoniae): 1.4 µg/mL (≈ 3.42 µM); MIC (Neisseria meningitidis): 1.4 µg/mL |
| CCN(CC)S(=O)(=O)c1cc(C(=O)Nc2ccccc2C(=O)O)ccc1F | 8.4 | – |
| CCN(CC)S(=O)(=O)c1cc(C(=O)Nc2ccccc2C(=O)O)ccc1Oc1ccccc1 | 6.1 | – |
| O=C(Nc1ccccc1C(=O)O)c1ccc(-c2ccc(O)cc2)c(Oc2ccccc2)c1 | 0.41 | – |
| O=C(Nc1ccccc1C(=O)O)c1ccc(N2CCNCC2)c(Oc2ccccc2)c1 | 185 | – |
| O=C(Nc1sccc1C(=O)O)c1cccc(Oc2ccccc2)c1 | 43 | – |
| CCOc1ccc(-c2ccc(C(=O)Nc3ccccc3C(=O)O)cc2Oc2ccccc2)cc1 | 0.22 | – |
| O=C(Nc1ccccc1C(=O)O)c1ccc(-c2cccnc2)c(Oc2ccccc2)c1 | 0.11 | – |
| O=C(Nc1ccccc1C(=O)O)c1ccc(-c2cccc(OC(F)(F)F)c2)c(Oc2ccccc2)c1 | 0.47 | – |
| CC(C)c1cccc(-c2ccc(C(=O)Nc3ccccc3C(=O)O)cc2Oc2ccccc2)c1 | 0.79 | MIC (Escherichia coli): 2.8 µg/mL; MIC [2]: 5.6 µg/mL (≈ 12.4 µM); MIC (Staphylococcus aureus): 5.6 µg/mL (≈ 12.4 µM); MIC (Streptococcus pneumoniae): 1.4 µg/mL (≈ 3.1 µM); MIC (Neisseria meningitidis): 1.4 µg/mL; MIC (Streptococcus pyogenes): 2.8 µg/mL (≈ 6.2 µM) |

More lines, main results first:

| IC50 [1] [µM] | Compound | also measured |
| --- | --- | --- |
| 2.7 | O=C(Nc1ccccc1C(=O)O)c1cccc(Oc2ccccc2)c1 | – |
| 22 | O=C(Nc1ccccc1C(=O)O)c1ccc(-c2cn[nH]c2)c(Oc2ccccc2)c1 | – |
| 1.1 | O=C(Nc1ccccc1C(=O)O)c1ccc(Br)c(Oc2ccccc2)c1 | – |
| 2.2 | CCN(CC)S(=O)(=O)c1cc(C(=O)Nc2ccccc2C(=O)O)ccc1N1CCCCC1 | – |
| 1.6 | CCN(CC)S(=O)(=O)c1cc(C(=O)Nc2ccccc2C(=O)O)ccc1Br | – |
| 10.1 | O=C(Nc1ccsc1C(=O)O)c1cccc(Oc2ccccc2)c1 | – |
| 25 | CN1CCN(c2ccc(C(=O)Nc3ccccc3C(=O)O)cc2Oc2ccccc2)CC1 | – |
| 0.29 | O=C(Nc1ccccc1C(=O)O)c1ccc(N2CCCCC2)c(Oc2ccccc2)c1 | – |
| 290 | O=C(Nc1cccnc1C(=O)O)c1cccc(Oc2ccccc2)c1 | – |
| 3.2 | O=C(Nc1ccccc1C(=O)O)c1ccc(N2CCOCC2)c(Oc2ccccc2)c1 | – |
| 0.57 | O=C(Nc1ccccc1C(=O)O)c1ccc(-c2ccc(F)c(Cl)c2)c(Oc2ccccc2)c1 | – |
| 0.096 | O=C(Nc1ccccc1C(=O)O)c1ccc(-c2ccc(C(F)(F)F)cc2)c(Oc2ccccc2)c1 | MIC (Escherichia coli): 0.7 µg/mL; MIC [2]: 5.6 µg/mL (≈ 11.7 µM); MIC (Staphylococcus aureus): 5.6 µg/mL (≈ 11.7 µM); MIC (Streptococcus pneumoniae): 0.7 µg/mL (≈ 1.47 µM); MIC (Neisseria meningitidis): 1.4 µg/mL; MIC (Streptococcus pyogenes): 2.8 µg/mL (≈ 5.86 µM) |
